The source of these data is the RNAGym collection of RNA variant scans (doi:10.1126/science.aae0568).

The labels stand for the following.
B1: tRNA (parent)
chain: GUUCCGUUGGCGUAAUGGUAACGCGUCUCCCUCCUAAGGAGAAGACUGCGGGUUCGAGUCCCGUACGGAACG

Fewer inactive variants are shown than the library holds. Where only a bound is given, the exact number is not on record here.

In this series the parent is B1. The series can be described thus: yeast fitness relative to wild type (ratio to wild type); higher = fitter; tRNA-Arg(CCU), competitive growth, 37 C, YPD. Put shortly: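 For this measurement, the tRNA-Arg(CCU) gene was varied by chemical synthesis at a 3% per-site mutation rate across 69 sites, and each variant was placed at the native genomic locus in Saccharomyces cerevisiae. The pooled strains went through a 24-hour competition in YPD at 37°C in six parallel replicates, with amplicons from start and end populations read by 100-nucleotide paired-end sequencing. Darwinian fitness relative to wild type followed from the change in each genotype's frequency. Genotypes needed ≥ 100 starting reads, and estimates < 0.5 were set to 0.5.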
Consider A15G A43G, for which the yeast fitness was 0.975.

In the case of U2G G9C A20G A42C C46G C49U, the yeast fitness stood at 0.602.

Take U8A C22U A69C A70C: the yeast fitness came to 0.595.

Take G23C C33A G50C G58C A70G: the yeast fitness was determined as 0.548.

With A43U G48A, the yeast fitness came to 1.01.

Turning to U2A A37U, the yeast fitness was 0.689.

For the variant U8C A14U C22G C30U U54C, the yeast fitness is at most 0.5.

Take U28C U64C: the yeast fitness stood at 0.877.

A21G C24A A69U A70G: the yeast fitness is at most 0.5.

Turning to A20C C24G A40C C55G, the yeast fitness was at most 0.5.

As for C5U U32G G63C C66U, the yeast fitness was at most 0.5.

Consider U3A A20U A42C C55G, for which the yeast fitness was at most 0.5.

Take C33U U54C G58A: the yeast fitness came out at 0.643.

Turning to C4A C30U A40G, the yeast fitness worked out at 0.542.

G9A U16A: the yeast fitness amounted to 1.08.

Turning to G9C U16G C66G, the yeast fitness is at most 0.5.

Regarding A15U C66A, the yeast fitness was found to be 0.649.

In the case of A21U C30A A70G, the yeast fitness was 0.756.

G9A C27G: the yeast fitness was 0.757.

As for C22G G58C C66A, the yeast fitness is at most 0.5.

As to U3C U16G U19A A43U A57U, the yeast fitness is at most 0.5.

On to G18C C24G C46A, for which the yeast fitness is at most 0.5.

In the case of G6C U13A U54A A57C, the yeast fitness was at most 0.5.

With U2G C31G A57U C60A, the yeast fitness was at most 0.5.

G10U A43G C46U: the yeast fitness was at most 0.5.

As for U3C G25A C29U, the yeast fitness was 0.681.

On to G9A C30G G68U, for which the yeast fitness is at most 0.5.

As for C4U C11A A14C U28A C31U A37U G39A A42G, the yeast fitness is 0.645.

C4A A15C U28C C34G: the yeast fitness is at most 0.5.

With C4G C24U A40U A42C A45U, the yeast fitness was at most 0.5.

As to A40C G56A, the yeast fitness came to 0.883.

C29U A57G C60G U64C: the yeast fitness stood at 0.609.

In the case of C11U G44C, the yeast fitness was determined as 0.974.

C61G C62G A70C: the yeast fitness stood at 0.512.

In the case of A20G U35A A37G A43U A45C, the yeast fitness is at most 0.5.

C11A A42G A43G C61A: the yeast fitness was at most 0.5.

As to G18A A40C U47G A65C, the yeast fitness is at most 0.5.

Turning to G38C G39A A43C C60G A65C, the yeast fitness was found to be 0.518.

With C34G A57C G63A, the yeast fitness was at most 0.5.

Turning to C4G C24A C34A U47C, the yeast fitness was at most 0.5.

For the variant A45C G50A A65U, the yeast fitness was found to be 0.643.

Regarding A14G G39C G51A, the yeast fitness is at most 0.5.

On to C5U G10C, for which the yeast fitness is 0.629.

Take G56C C60A: the yeast fitness came out at 0.587.

As for U7A U16C G17A C29U C31A C55A, the yeast fitness was at most 0.5.

A21C U47C A65C: the yeast fitness is at most 0.5.

Regarding A21C C22U C31U C33U G48C, the yeast fitness is at most 0.5.

Turning to U3C C31G U32C G38C C46G G48C, the yeast fitness was at most 0.5.

For C11G C29A U35C A43C, the yeast fitness is at most 0.5.

In the case of A15U C22G C31U U32C A57C U64A G68A, the yeast fitness is at most 0.5.

Take C31G C33U U59G C66U G68A: the yeast fitness was found to be 0.543.

For C24U G39A A57C, the yeast fitness was 0.727.

Consider U19A C24G C27U C30A U64A A70C, for which the yeast fitness is at most 0.5.

As to C5G A14U G67A A69G, the yeast fitness came out at 0.503.

Turning to G38C U47G C62U, the yeast fitness is 0.521.

As to C31A C33G A45G G48A, the yeast fitness was at most 0.5.

For the variant G6C C33U G38C G52C C62U, the yeast fitness was at most 0.5.

Turning to A36C A37G, the yeast fitness stood at 0.611.

For the variant G6A A15C C22G A43C G50A, the yeast fitness was at most 0.5.

Take C11A C66U: the yeast fitness was found to be 0.569.

C5G U28C: the yeast fitness is 0.737.

As for A15G G25C G48A, the yeast fitness is 0.637.

Turning to G25C C34U A37U A40U, the yeast fitness is at most 0.5.

On to U7C C24U C30G A45C C61G, for which the yeast fitness was at most 0.5.

As for U2A A21G C29U A40U, the yeast fitness is 0.57.

Take G6A A45C A70G: the yeast fitness was 0.536.

Regarding A20G G51C, the yeast fitness was found to be 0.581.

Consider U8C A14C G18A C31U A45G, for which the yeast fitness is at most 0.5.

Take G44A A69U: the yeast fitness stood at 1.06.

As for C11U U19C U59C C61A, the yeast fitness is at most 0.5.

For the variant U2A A65C, the yeast fitness is 0.848.

Consider U26A G41C A65G G67A, for which the yeast fitness was at most 0.5.

On to C4G A20C U54G, for which the yeast fitness is 0.529.

For the variant C11U U19A, the yeast fitness came to 0.992.

For the variant C24A G48A U53G, the yeast fitness was at most 0.5.

For the variant C31U A42C U54A, the yeast fitness was at most 0.5.

As to C31A A40U C46A, the yeast fitness amounted to 0.555.

As to G6C U7A A21C A37C U47C A69C, the yeast fitness is at most 0.5.

Take C29G C49G C60G: the yeast fitness is at most 0.5.

Turning to A20G C60A U64A C66U, the yeast fitness was at most 0.5.

With A15C G17A A36G G38C U59C, the yeast fitness is at most 0.5.

With G23C G48A U64A A65U, the yeast fitness was at most 0.5.

As to A40C C55G A69U, the yeast fitness is at most 0.5.

Take U3A C11U C55G A65C: the yeast fitness is at most 0.5.

With C5G G51C A57U C60U, the yeast fitness is at most 0.5.

Turning to U3A G6C A37U G58A, the yeast fitness was 0.524.

For U2A C61U, the yeast fitness was 0.768.

Turning to G10A U26A C66U, the yeast fitness turned out to be 0.537.

In the case of C34U A42C G56C, the yeast fitness is at most 0.5.

Regarding C4G C30G G41C A70U, the yeast fitness was at most 0.5.

Regarding C30G A43U G48C U64G, the yeast fitness was at most 0.5.

In the case of G25C C30U A69C, the yeast fitness was found to be 0.606.

C11U A43C: the yeast fitness was 0.686.

Take U47G C62U A65C: the yeast fitness is at most 0.5.

As for C33U A43U C55U, the yeast fitness is at most 0.5.

Consider C22G C27G U54C C66U, for which the yeast fitness was at most 0.5.

For the variant A14C U26A C34U C55G, the yeast fitness is 0.519.

In the case of G44C G50C U54G C61G, the yeast fitness came to 0.568.

Take U7C G10A G50C: the yeast fitness was at most 0.5.

With C5A G17C A57C, the yeast fitness stood at 0.551.

Turning to C29U A36U C61U, the yeast fitness is at most 0.5.

For the variant C49U A70G, the yeast fitness worked out at 1.07.

With C34A C66G, the yeast fitness turned out to be 0.647.

Turning to G23C A37C, the yeast fitness amounted to 0.656.

C4G U19A A21G G52C C55G: the yeast fitness is at most 0.5.

Regarding C29U G44C C60A, the yeast fitness is at most 0.5.

With C29U G58C G68A, the yeast fitness was at most 0.5.

Take U19G U32G: the yeast fitness came to 0.62.

For the variant C22U C31G G51A, the yeast fitness was determined as 0.563.

As to C30A A69G, the yeast fitness stood at 0.915.

Take C4U A21G C22A C46A: the yeast fitness was 0.563.

Take A21C C29U A57C: the yeast fitness was determined as 0.558.

In the case of G6C A42C C49U C62U, the yeast fitness was at most 0.5.

Turning to G12C C22U U32C, the yeast fitness was 0.692.

Consider G6A G23C C29G A43U G50A A65C, for which the yeast fitness is at most 0.5.

With A14G U28A, the yeast fitness came to 0.705.

For the variant U2G G9C A15G, the yeast fitness was at most 0.5.

As to C11G C27U A43C A65U, the yeast fitness is at most 0.5.

In the case of G12C C29U, the yeast fitness stood at 0.85.

For C5G G23C C33U G39A A43C, the yeast fitness is at most 0.5.

As to G6A A14G C24A C31U A40U A70G, the yeast fitness was at most 0.5.

On to C30U G48C G68C, for which the yeast fitness turned out to be 0.636.

With C30G C62A, the yeast fitness was determined as 0.61.

Take G6C A42U C49U: the yeast fitness came out at 0.595.

Regarding A15G A36U C55U A65U, the yeast fitness was at most 0.5.

Turning to G12C C49U, the yeast fitness worked out at 0.893.

In the case of G12A A21G C34U C62A A69U, the yeast fitness is at most 0.5.

As for A43G C49U C60A C62A, the yeast fitness was at most 0.5.

Consider G39C A40G G48C, for which the yeast fitness is at most 0.5.

For the variant U13A A20G G41A G51C G67C, the yeast fitness is at most 0.5.

For the variant C30A C49A C60U, the yeast fitness was at most 0.5.

Take A15G U28C A37C A70U: the yeast fitness is at most 0.5.

C61U G63C: the yeast fitness was found to be 0.565.

G52C G63C: the yeast fitness was 0.577.

Turning to U7A G17C G51A, the yeast fitness is at most 0.5.

As for C4U C5G G9A G51C, the yeast fitness is at most 0.5.

For C11G G25A C34G, the yeast fitness was at most 0.5.

C29A U35A G56A G63A: the yeast fitness stood at 0.525.

Regarding U32C G48C C49U, the yeast fitness was found to be 0.635.

C30A G51C C55A C66U: the yeast fitness is at most 0.5.

Consider G9A A37G A57U C66U, for which the yeast fitness was at most 0.5.

With A40C G41C G68C, the yeast fitness turned out to be 0.542.

On to A14G A21C A65C, for which the yeast fitness was 0.539.

For A20U U35A C46G C49U, the yeast fitness was at most 0.5.

For U8C A15C U32C, the yeast fitness is at most 0.5.

With C31G G56U, the yeast fitness came to 0.723.

Regarding C22G U28C, the yeast fitness was found to be 0.853.

For C4G U26C, the yeast fitness came out at 0.993.

On to U16G C46U U53C A69C, for which the yeast fitness stood at 0.711.

Consider G56C U59A, for which the yeast fitness is 0.663.

Take C11U U16C G25A: the yeast fitness came out at 0.9.

Turning to U13A C34G G50A C60G C61U, the yeast fitness was at most 0.5.

On to C11U G25A C62U A70C, for which the yeast fitness was 0.67.

In the case of U8C U54G U64A, the yeast fitness worked out at 0.543.

On to U2G C27G, for which the yeast fitness is 0.546.

Turning to C11G A40U A45U A69U, the yeast fitness was at most 0.5.

For the variant C27A U28C C29G A70G, the yeast fitness was at most 0.5.

For G10A C31U G38C G63A G68C A69G, the yeast fitness worked out at 0.578.

Consider G6C C33U G52C C55A, for which the yeast fitness was at most 0.5.

With G9A C22G U35C A37U, the yeast fitness came to 0.535.

On to G9C C11U A36C, for which the yeast fitness was at most 0.5.

For the variant A14U U16A C33G, the yeast fitness is at most 0.5.

As to G17A G18A A42C C55U, the yeast fitness stood at 0.508.

As for C5G U7A A20C G68C, the yeast fitness was at most 0.5.

For the variant C5U U35G A65U, the yeast fitness worked out at 0.576.

Take A20U A43U C49A G58C: the yeast fitness was determined as 0.535.

For the variant G10C G41C C62U C66G A70G, the yeast fitness was at most 0.5.
